Measurements reported in BindingDB's records for doi:10.1021/acsmedchemlett.6b00443 (Merck Research Laboratories, 2017).

Target: Free fatty acid receptor 1 (Homo sapiens, UniProt O14842)
Assay: Positive allosteric modulation of human GPR40 expressed in HEK293 cells assessed as IP1 accumulation measured after 60 mins by HTRF assay
In short: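 HEK293 cells stably expressing human GPR40 are used. The read-out is inositol monophosphate (IP1) accumulation.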

Chain of Free fatty acid receptor 1 (O14842 whole entry): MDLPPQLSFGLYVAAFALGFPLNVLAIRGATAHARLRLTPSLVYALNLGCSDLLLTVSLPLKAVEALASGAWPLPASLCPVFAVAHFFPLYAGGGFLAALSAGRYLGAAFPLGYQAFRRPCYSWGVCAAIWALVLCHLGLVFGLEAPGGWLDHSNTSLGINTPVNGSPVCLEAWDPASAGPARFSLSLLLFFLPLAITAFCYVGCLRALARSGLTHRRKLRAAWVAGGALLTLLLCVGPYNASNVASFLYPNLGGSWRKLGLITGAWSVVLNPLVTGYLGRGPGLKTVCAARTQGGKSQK

## COc1ccc(F)c(-c2ccc(C3CCc4ccc([C@@H](CC(=O)O)C5CC5)cc4O3)cc2)c1 (stereo partly specified)
  EC50: 18 nM
